High-throughput results (PubChem BioAssay)
F508del corr: F508del CFTR correction, initial screen, CFBE line, single point; 350,000 compounds, 0.36% hits; CFBE cells, YFP halide quenching; stimulated with forskolin plus potentiator P3; % fluorescence drop versus neutral controls; activity (quench increase), % at 7.58 µM; AID 720511, 2013;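 active means mean added fluorescence quench of at least 8% versus neutral control, with both replicates also reaching 8%; inconclusive means only one of the mean or replicate conditions met; inactive means mean below 8% and not both replicates reaching 8%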;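 further: cells transiently co-express mutant CFTR-F508del with the halide-sensitive YFP; corrector assay measuring rescue of mutant channel to the surface after 24 h compound exposure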
E-selectin induc: E-selectin induction in HUVECs, primary screen, imaging, HUVEC, immunofluorescence imaging, single point | P16581 | normalized: neutral wells 0, TNF-alpha wells 100 | activation, % at 7.58 µM | 260,000 compounds, 0.37% hits;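 active means mean E-selectin-positive cell signal at least 10% of the positive control, reached in at least 60% of replicates, without over 20% cell loss; inconclusive means no rule given, readout overlaps actives, possibly toxicity-flagged; inactive means the rest, including those meeting only one limit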
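Test system – human umbilical vein endothelial cells (HUVEC), E-selectin induction · Input – 3,000 HUVEC seeded per well · Buffer or medium – EGM-2, gelatin · Compound dosing – single-point compound dose · Detection – immunofluorescence imaging · Measure – percent E-selectin-positive cells · Controls – TNF-alpha high, DMSO low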
Env fusion inh: inhibitors of HIV-1 Env-driven cell-cell fusion, primary screen, HeLa-JRFL effector, CEM21 target cells, luciferase | AID 651610, 2012 | 360,000 compounds, 1.1% hits | inhibition, % at 12.3 µM;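 active means mean replicate inhibition score of at least 50 and every replicate individually at or above 50; inconclusive means only one of the two criteria met; inactive means mean below 50 and not all replicates reaching 50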;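 further: 0% = plate neutral controls and 100% = maraviroc near 300 nM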
FGF22 binding: binders of human FGF22 protein, primary screen, FGF22 synaptogenesis inhibitor project, biophysical, thermal shift, single point; Fibroblast growth factor 22 (Homo sapiens), Q9HCT0; recombinant FGF22 thermal shift, SYPRO orange fluorescence; percent of sucrose octasulfate shift, DMSO zero; activity (Tm shift, normalised), % at 9.99 µM; 340,000 compounds, 1.5% hits; AID 651658, 2012;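 active means mean Tm shift, scaled 0 neutral to 100 positive control, at about 1.3% or above, every replicate too, limit read from the data; inconclusive means no clear call, values can overlap the other calls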
Target sequence (Q9HCT0 whole entry, looked up): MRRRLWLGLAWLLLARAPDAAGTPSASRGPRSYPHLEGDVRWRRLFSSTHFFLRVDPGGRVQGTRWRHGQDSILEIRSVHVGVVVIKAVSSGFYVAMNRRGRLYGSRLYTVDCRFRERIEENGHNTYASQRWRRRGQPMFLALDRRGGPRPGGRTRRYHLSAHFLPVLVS
S100A4 inh HTS: inhibitors of S100A4-myosin IIA peptide binding, primary screen, biochemical, fluorescence polarization, TAMRA-MyoIIA peptide; Protein S100-A4 (Homo sapiens), P26447; inhibition, % at 10.7 µM; 360,000 compounds, 0.14% hits; AID 652163, 2013;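 active means mean inhibition of at least 70% across replicates, with every replicate also reaching that level; inconclusive means mean inhibition reaches 70% but some replicates fall short; inactive means mean inhibition below 70%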
Target sequence (P26447 whole entry, looked up): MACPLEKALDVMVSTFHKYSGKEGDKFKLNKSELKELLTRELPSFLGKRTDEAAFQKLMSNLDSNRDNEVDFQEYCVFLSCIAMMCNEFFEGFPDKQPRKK
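Test system: S100A4 monomer protein; Medium: HEPES pH 7.2 with CaCl2, KCl, NaCl, DTT, Triton; Probe or stimulus: TAMRA-labelled myosin IIA heavy-chain peptide probe, 5 nM; Doses: one dose per compound; Times: polarization read 5 min after assay mix addition, stable 5–60 min; Benchmarks: neutral control DMSO, positive control TFP.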
Starred values were filed as active, the others as inactive; ? = inconclusive; nt = no result given; ! = not confirmed by another sample; [ ] = remark or other dose. This is a sample that favours compounds with a hit; in the whole collection about 2.7% have one here.

SMILES	F508del corr	E-selectin induc	Env fusion inh	FGF22 binding	S100A4 inh HTS
COC(=O)[C@@]1(Cc2ccccc2)[C@H]2C(=O)N(Cc3ccccc3)C(=O)[C@H]2[C@H]2CN=C(SCc3ccc(C#N)cc3)N21	3	nt	69*	0	1
CC(C)(C)[S@@](=O)N1Cc2cc(C(=O)NCc3ccncc3)nc(-c3cccc(-c4ccncc4)c3)c2[C@H]1CCO	2	0	10[16.7 µM]	0	0
NC(=O)CC[C@H](NC(=O)c1ccc(F)cc1)C(=O)N1CCN(Cc2ccc3c(c2)OCO3)CC1	0	0	-3	43*	6
c1ccc(CCNc2ccc3nncn3n2)cc1	0	2	-4	0	0
CCCCC1(Cc2ccc([N+](=O)[O-])cc2)C(=O)N(c2ccccc2)N(c2ccccc2)C1=O	nt	nt	133*	nt	nt
O=C(COC(=O)c1ccc[nH]c1=O)Nc1ccc(S(=O)(=O)N2CCCC2)cc1	3	17	19	0	-3
COc1ccc(-c2cnc3c(c2)C(=O)N([C@H](C)CO)C[C@H](C)[C@@H](CN(C)Cc2cccnc2)O3)cc1	-1	3	-10[16.7 µM]	0	-5
C[C@@H]1CN([C@H](C)CO)C(=O)c2cc(NC(=O)C3CCCCC3)ccc2O[C@H]1CN(C)Cc1ccc(C(=O)O)cc1	0	nt	nt	0	-5
COc1ccc([C@H]2CC(=O)C=C(c3ccc(F)cc3OCc3ccccc3)C2)cc1OC	5	0	72*	0	1
Nc1ccc(NC2C[C@@H](C(=O)O)NC2=O)cc1 (stereo not given in full)	1	nt	-7	43*	1
O=C(CCNC(=O)c1ccco1)Nc1cccc(Br)c1	2	3	12	0	34
COc1cc(O)c(C(C)=O)c2c1C=CC(C)(C)O2	-2	nt	nt	0	-14
C=CC1c2cc(OC)c(OC)cc2CC(C)N1Cc1ccc(OC)cc1 (stereo not given)	18*	nt	-146[16.7 µM]	1	-32
COC(=O)C[C@H]1CC[C@@H]2[C@@H](COc3ccc(NC(=O)c4cccs4)cc3C(=O)N2C)O1	-1	0	5[16.7 µM]	0	nt
CC(C)NC(=O)N[C@@H]1CC[C@@H](CCNC(=O)C2CCOCC2)O[C@H]1CO	-3	0	15[16.7 µM]	0	8
CC=Cc1ccc2n(c1=O)C[C@H]1[C@H](CO)[C@@H](C(=O)NCc3ccccc3)N(C)[C@@H]21 (mixture of isomers)	0	0	nt	17*	-29
C[C@@H]1CN([C@H](C)CO)C(=O)c2cc(NS(=O)(=O)c3ccc(F)cc3)ccc2O[C@@H](C)CCCCO[C@@H]1CN(C)S(=O)(=O)c1ccc(F)cc1	-1	0	-71[16.7 µM]	0	nt
COC(=O)c1ccc([C@H]2C=C(C(=O)N3CCN(Cc4ccc5c(c4)OCO5)CC3)O[C@@H](OCc3ccc(CO)cc3)C2)cc1	2	nt	-8[16.7 µM]	0	-18
COCCSc1ccccc1C(=O)Nc1cc([N+](=O)[O-])ccc1OC	18*	2	9	0	-2
COc1ccc([N+](=O)[O-])cc1Nc1c2ccccc2nc2ccccc12	13*	4	79*	0	-3
COCCCn1c(C(=O)Nc2ccc3c(c2)OCO3)cc2c(=O)n3cccc(C)c3nc21	2	0	64*	0	30
COCCNC(=O)C[C@@H]1C[C@@H]2c3cc(NC(=O)c4cccnc4)ccc3O[C@@H]2[C@H](CO)O1	1	0	-6[16.7 µM]	0	-1
COc1ccc2[nH]c(=O)c(CN(CC3CCCO3)C(=S)Nc3ccc(C)cc3)cc2c1 (stereo not given)	0	nt	-3	43*	3
C[C@H](CO)N1C[C@H](C)[C@H](CN(C)S(=O)(=O)c2cccs2)OCCCC[C@H](C)Oc2ccc(NS(C)(=O)=O)cc2C1=O	1	0	12[16.7 µM]	0	7
CN(C(=O)CCc1nnc(CCCCc2ccccc2)o1)C1CC(C)(C)NC(C)(C)C1	-1	nt	22	0	-5
SMILES	F508del corr	E-selectin induc	Env fusion inh	FGF22 binding	S100A4 inh HTS
O=C(c1ccc([N+](=O)[O-])cc1)N1CCSC1c1ccc(Cl)cc1 (stereo not given)	4	0	13	43*	1
COCCCNC(=O)C[C@@H]1C[C@@]2(C(=O)OC)CC(C)(C)CC=C2N(CCc2ccc(OC)c(OC)c2)C1=O	3	3	-2	0	0
CCOC(=O)c1cc2sccc2n1CC(=O)N1CCc2ccccc21	nt	nt	62*	0	-3
COc1ccc(C(=O)Nc2ccc(S(=O)(=O)N3CCc4ccccc43)cc2)cc1	nt	nt	62*	nt	nt
C[C@@H]1CN([C@H](C)CO)C(=O)c2cc(N(C)C)ccc2O[C@@H](C)CCCCO[C@@H]1CN(C)Cc1ccc2c(c1)OCO2	-2	0	-4[16.7 µM]	-1	5
CCc1nc2ccccc2c(C(=O)Oc2ccc(C(=O)OC)cc2)c1C	1	nt	-4	44*	0
CCNC(=O)C1(C)CCN(Cc2ccc(C(F)(F)F)cc2)C1 (stereo not given)	-3	0	nt	0	5
Cc1ccc(S(=O)(=O)N(C)C[C@@H]2Oc3ccc(NC(=O)CCCCCC(=O)Nc4ccccc4N)cc3CC(=O)N([C@H](C)CO)C[C@@H]2C)cc1	1	0	72*[16.7 µM]	0	-25
O=C(c1ccc(CNS(=O)(=O)c2ccccc2)cc1)N1CCN(Cc2ccccc2)CC1	nt	nt	79*	nt	nt
Cc1noc(C)c1S(=O)(=O)Nc1ccc2c(c1)C(=O)N([C@@H](C)CO)C[C@H](C)[C@H](CN(C)S(=O)(=O)c1cccs1)O2	0	0	22[16.7 µM]	0	2
CC(C)NC(=O)Nc1ccc2c(c1)CC(=O)N([C@@H](C)CO)C[C@H](C)[C@@H](CN(C)S(=O)(=O)c1cccs1)O2	-2	0	-4[16.7 µM]	1	8
CCCN(C)C[C@H]1OCCCC[C@H](C)Oc2ccc(NC(=O)Cc3ccccc3)cc2C(=O)N([C@H](C)CO)C[C@H]1C	1	0	-4[16.7 µM]	0	9
C[C@@H](NC(=O)C[C@@H]1CC[C@H]2[C@@H](COC[C@H](O)CN2C(=O)Nc2cc(Cl)cc(Cl)c2)O1)c1ccccc1	0	0	nt	0	-3
N#CNC(=Nc1ccc(F)cc1)SCc1ccccc1	-2	nt	1	44*	-4
CCN(CC)C(=O)C1=C(C)N(Cc2ccccc2)C(=O)C(CC(=O)NCCCCc2ccccc2)C1 (stereo not given)	-4	0	?	43*	-13
Cn1c(=O)[nH]c(=O)c2c1nc(N1CCNCC1)n2Cc1ccccc1	-2	-2	4	0	-3
COc1ccc(NC(=O)Nc2ccc3c(c2)C(=O)N([C@@H](C)CO)C[C@H](C)[C@H](CN(C)CC2CCCCC2)OCCCC[C@H](C)O3)cc1	-7	1	55*[16.7 µM]	0	2
